Reference: ChEMBL document CHEMBL1811767, “Quinoxalin-2(1H)-one derivatives as inhibitors against hepatitis C virus” (J Med Chem, 2011)

Columns and labels:
Hepatitis C virus = assay: Antiviral activity against Hepatitis C virus infected in human Huh7ET cells assessed as inhibition of dicistronic viral RNA replication after 72 hrs by luciferase reporter gene assay; assay type: functional, organism-based, Hepacivirus hominis; details: Huh-7, 72 h
Outline: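 HCV replicon Huh 7 ET cells seeded 5000/well in DMEM without G418 overnight; compounds dissolved in DMSO, diluted in DMEM, dose-response. After 72 h, replicon-derived luciferase read by Steady-Glo. Mean of four replicates; EC50 = concentration inhibiting HCV RNA replication by 50%.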

[1] = Cytotoxicity against human Huh7ET cells by CytoTox-one cell proliferation assay; assay type: cell-based; details: Huh-7
Outline: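 Parallel plate of replicon Huh 7 ET cells (5000/well, DMEM without G418), compounds from DMSO stocks diluted in DMEM, 72 h. Viability by tetrazolium-based CytoTox-1 proliferation assay. Mean of four replicates; IC50 = concentration decreasing cell viability by 50%.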

[2] = Selectivity index, ratio of IC50 for human Huh7ET cells to EC50 for Hepatitis C virus; assay type: toxicity, cell-based, Huh-7; details: read-out: Ratio IC50/EC50
Outline: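 SI taken as IC50 (CytoTox-1 viability, Huh 7 ET replicon cells, 72 h) divided by EC50 (replicon luciferase, same cells and exposure); each from four-replicate averages.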

Structure (SMILES) | EC50 (Hepatitis C virus) | IC50 [1] | selectivity ratio [2]
CN(c1cc2ncc(=O)[nH]c2cc1NC(=S)NC(=O)c1ccccc1)C1CCCCC1 | 2.42 µM | 11.1 µM | 4.57
CN(c1cc2ncc(=O)[nH]c2cc1Nc1nc(-c2ccc(Cl)cc2)cs1)C1CCCCC1 | 5.39 µM | 16.7 µM | 3.1
CN(c1cc2ncc(=O)[nH]c2cc1NC(=S)NC(=O)c1ccc(F)cc1)C1CCCCC1 | 2.97 µM | 11.4 µM | 3.8
CN(c1cc2c(cc1Nc1nc(-c3ccccc3)cs1)NC(=O)C1CCCCN21)C1CCCCC1 (stereo unspecified) | 1.19 µM | 11 µM | 9.27
CN(c1cc2ncc(=O)[nH]c2cc1NC(=S)Nc1ccc(F)cc1)C1CCCCC1 | > 20 µM | 64.3 µM | < 3.2
CN(c1cc2ncc(=O)[nH]c2cc1N1CC(=O)N(c2ccccc2)C1=S)C1CCCCC1 | 2.21 µM | 2.99 µM | 1.4
CN(c1cc2ncc(=O)[nH]c2cc1NC(=S)NC(=O)c1ccc(Cl)nc1)C1CCCCC1 | 16.4 µM | 34.5 µM | 2.1
CN(c1cc2ncc(=O)[nH]c2cc1NC(=O)Nc1ccccc1)C1CCCCC1 | 11.4 µM | 5.52 µM | 0.5
O=c1cnc2cc(N3CCOCC3)c(Nc3nc(-c4ccccc4)cs3)cc2[nH]1 | 5.19 µM | 58.3 µM | 11.2
CCN(CC)c1cc2ncc(=O)[nH]c2cc1Nc1nc(-c2ccccc2)cs1 | 1.27 µM | 22.8 µM | 17.9
CN(c1cc2ncc(=O)[nH]c2cc1Nc1nc(-c2ccc(-c3ccccc3)cc2)cs1)C1CCCCC1 | > 20 µM | 82 µM | < 4.1
CN(c1cc2ncc(=O)[nH]c2cc1NC(=N)NCc1ccccc1)C1CCCCC1 | 11.4 µM | 9.94 µM | 0.87
CN(c1cc2ncc(=O)[nH]c2cc1N1C(=O)CN(c2cccc3ccccc23)C1=S)C1CCCCC1 | 13.1 µM | 11.2 µM | 0.85
CCCN(CCC)c1cc2ncc(=O)[nH]c2cc1Nc1nc(-c2ccccc2)cs1 | 3.81 µM | 31.6 µM | 8.3
CN(c1cc2c(cc1Nc1nc(-c3ccccc3)cs1)NC(=O)CS2)C1CCCCC1 | > 20 µM | 13.8 µM | < 0.69
CN(c1cc2ncc(=O)[nH]c2cc1NC(=N)NCc1ccc(Cl)cc1)C1CCCCC1 | 3.94 µM | 4.4 µM | 1.12
CN(c1cc2ncc(=O)[nH]c2cc1NC(=S)Nc1cccc2ccccc12)C1CCCCC1 | > 20 µM | 43.6 µM | < 2.2
CN(c1cc2c(cc1Nc1nc(-c3ccccc3)cs1)[nH]c(=O)c1cccn12)C1CCCCC1 | 1.82 µM | 18 µM | 9.9
CN(c1cc2ncc(=O)[nH]c2cc1Nc1nc(C(F)(F)F)cs1)C1CCCCC1 | 8.12 µM | 37.4 µM | 4.6
CN(c1cc2ncc(=O)[nH]c2cc1NC(=S)NC(=O)c1ccc(OC(F)(F)F)cc1)C1CCCCC1 | 2.33 µM | 6.47 µM | 2.78
CC(C)Cc1nc2cc(N(C)C3CCCCC3)c(Nc3nc(-c4ccccc4)cs3)cc2[nH]c1=O | 4.19 µM | 33.3 µM | 7.9
CN(c1cc2ncc(=O)[nH]c2cc1Nc1nc2c(s1)Cc1ccccc1-2)C1CCCCC1 | 4.57 µM | 10.9 µM | 2.39
CN(c1cc2c(cc1Nc1nc(-c3ccccc3)cs1)NC(=O)CO2)C1CCCCC1 | 15.4 µM | 17.5 µM | 1.1
CN(c1cc2ncc(=O)[nH]c2cc1NC(=S)Nc1cccc(C(F)(F)F)c1)C1CCCCC1 | > 20 µM | 78.4 µM | < 3.9

Structure (SMILES) | EC50 (Hepatitis C virus) | IC50 [1] | selectivity ratio [2]
CN(c1cc2ncc(=O)[nH]c2cc1Nc1nc(-c2ccc3c(c2)OCO3)cs1)C1CCCCC1 | > 20 µM | 61.2 µM | < 3.1
CN(c1cc2ncc(=O)[nH]c2cc1NC(=N)NCc1ccccn1)C1CCCCC1 | > 20 µM | 48.6 µM | < 2.4
CN1CCN(c2cc3ncc(=O)[nH]c3cc2Nc2nc(-c3ccccc3)cs2)CC1 | 4.59 µM | 10.2 µM | 2.2
CN(c1cc2ncc(=O)[nH]c2cc1NC(=S)NC(=O)c1cccc2ccccc12)C1CCCCC1 | 5.48 µM | 9.98 µM | 1.82
Cc1ccsc1C(=O)NC(=S)Nc1cc2[nH]c(=O)cnc2cc1N(C)C1CCCCC1 | 3.27 µM | 12.6 µM | 3.84
COc1ccc(CNC(=N)Nc2cc3[nH]c(=O)cnc3cc2N(C)C2CCCCC2)cc1 | > 20 µM | 19.5 µM | < 0.98
CN(c1cc2ncc(=O)[nH]c2cc1NC(=O)Nc1cccc2ccccc12)C1CCCCC1 | 9.84 µM | 5.33 µM | 0.5
Cc1nc2cc(N(C)C3CCCCC3)c(Nc3nc(-c4ccccc4)cs3)cc2[nH]c1=O | 3.91 µM | 12.3 µM | 3.15
COc1ccc(-c2csc(Nc3cc4[nH]c(=O)cnc4cc3N(C)C3CCCCC3)n2)cc1 | > 20 µM | 15 µM | < 0.75
CN(c1cc2ncc(=O)[nH]c2cc1NC(=S)NC(=O)/C=C/c1ccccc1)C1CCCCC1 | 6.77 µM | 11 µM | 1.6
CC(C)c1nc2cc(N(C)C3CCCCC3)c(Nc3nc(-c4ccccc4)cs3)cc2[nH]c1=O | 8.62 µM | 67.4 µM | 7.8
COc1cc(C(=O)NC(=S)Nc2cc3[nH]c(=O)cnc3cc2N(C)C2CCCCC2)cc(OC)c1OC | 5.16 µM | 15.9 µM | 3.1
CN(c1cc2ncc(=O)[nH]c2cc1Nc1nc(-c2ccco2)cs1)C1CCCCC1 | 12.2 µM | 11.9 µM | 1
CSCCc1nc2cc(N(C)C3CCCCC3)c(Nc3nc(-c4ccccc4)cs3)cc2[nH]c1=O | > 20 µM | 86 µM | < 4.3
CN(c1cc2ncc(=O)[nH]c2cc1Nc1nc(-c2cccs2)cs1)C1CCCCC1 | > 20 µM | 71.3 µM | < 3.6
CN(C)c1cc2ncc(=O)[nH]c2cc1Nc1nc(-c2ccccc2)cs1 | > 20 µM | 57.5 µM | < 2.9
CN(c1cc2ncc(=O)[nH]c2cc1Nc1nc(-c2ccc(C#N)cc2)cs1)C1CCCCC1 | 6.07 µM | 18.1 µM | 2.98
CN(c1cc2ncc(=O)[nH]c2cc1Nc1nc(-c2cccc3ccccc23)cs1)C1CCCCC1 | 6.8 µM | 57.4 µM | 8.4
CN(c1cc2ncc(=O)[nH]c2cc1NC(=N)NCc1cccc(C(F)(F)F)c1)C1CCCCC1 | > 20 µM | 54 µM | < 2.7
CN(c1cc2ncc(=O)[nH]c2cc1NC(=N)NCc1ccc(F)cc1)C1CCCCC1 | 12.8 µM | 10.2 µM | 0.8
CN(c1cc2ncc(=O)[nH]c2cc1NC(=N)NCc1ccc(OC(F)(F)F)cc1)C1CCCCC1 | 3.97 µM | 3.7 µM | 0.9
CN(c1ccccc1)c1cc2ncc(=O)[nH]c2cc1Nc1nc(-c2ccccc2)cs1 | 4.61 µM | 15.9 µM | 3.4
CN(c1cc2nc(Cc3ccccc3)c(=O)[nH]c2cc1Nc1nc(-c2ccccc2)cs1)C1CCCCC1 | > 20 µM | 42 µM | < 2.1
